Tested on: MS2 coat protein
Experiment: apparent Kd, MS2 coat protein; higher = weaker binding; RNA-MaP array; FMN 200 µM where present
Outline: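 Two titrations, one without ligand and one with constant ligand, were run with SNAP-549-labelled MS2 coat protein from 0.7 or 1.5 nM, doubling to 3 µM. The targets were designs transcribed by stalled E. coli RNA polymerase on Illumina sequencing-chip clusters, in 100 mM Tris-HCl pH 7.5, 80 mM KCl, 4 mM MgCl2, BSA, DTT, yeast tRNA and Tween-20. The apparent Kd is the median of filtered per-cluster binding-curve fits, with green signal normalised to red-channel RNA signal and control-cluster median Fmax.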

[1] = designed as: OFF switch for flavin mononucleotide, no ligand
[2] = ligand present: flavin mononucleotide, designed as: OFF switch for flavin mononucleotide
[3] = designed as: ON switch for flavin mononucleotide, no ligand
[4] = ligand present: flavin mononucleotide, designed as: ON switch for flavin mononucleotide

Row | Sequence | apparent Kd [1] [nM] | apparent Kd [2] [nM] | apparent Kd [3] [nM] | apparent Kd [4] [nM]
1 | GAGUGACAUGAGGAUCACCCAUGUGAGGAUAUCGGACGGACCAAAUUAACAAUAAUUGCGAGAAGGCACAUCGG | 60.2 | 92.3 |  | 
2 | GGGAGUGAAGGAUAUACAUGAGGAUCACCCAUGUGGGAGGAGAGAGGUGAGGAGGCUGGUAGAAGGUCAGGAUG | 60.2 | 51.2 |  | 
3 | UUUAGUUCAGGAUAUGUAGAUUUUAACAUGAGGAUCACCCAUGUAGAUCCUGAUCCUGCUACAGAAGGAAAGAUUU | 26.9 | 25.5 |  | 
4 | CGGAGGUCAGGAUAUGCAUGGCGGGACUUGCGUCGUGGCGUGCAGAAGGGACAUGAGGAUCACCCAUGUGGAGU | 147 | 216 |  | 
5 | CGUAACUACAUAGGAUAUUGAUACAUGAGGAUCACCCAUGUUAUAGGGAUUAGUUUAAUAUUAAGCAAGAAGGAUGAAGUUACG |  |  | 18.6 | 12.4
6 | AAGAAGCUCACAGGAUAUCAGUAUAUGCGAUCACACGUAUUAAUGAACUGCUGAGAAGGGUGAGACAUGAGGAUCACCCAUGUA |  |  | 446 | 238
7 | GGAAAUCGUGUAGGAUAUGCAUGGCGAAGCUACGCAGAAGGACAUGAGGAUCACCCAUGUUAUAGCGUCCGAGAAAGGAUGCAA | 11 | 67.4 |  | 
8 | CAAUUUAUAGCAGGAUAUACAAUACAAUGAUUAGUAGAAGGGUUUAAUACAUGAGGAUCACCCAUGUCAUGUGUCAUAAUAACC | 31.2 | 23.5 |  | 
9 | GCGGAGUGAGGAUAUAGAACUUAAGGUACCAAUAAGGUACCCUAGAAGGCACAUGAGGAUCACCCAUGUACCGC | 24.3 | 24.4 |  | 
10 | AAAUGCCUGUCGAUGCUCGACAUGAGGAUCACCCAUGUAUAGCAGGAUAUGCAGACCUGACUCGUGCAGAAGGGCUAUACCUAA | 12.6 | 64.3 |  | 
11 | UCACGGGAUUGAGGAUAUAUAUUAAUUUUUUUUAUAGAAGGCAAAUUGUUAGAUUAUUCACUAUACAUGAGGAUCACCCAUGUU | 29.3 | 26.6 |  | 
12 | AUAGUGCGCGAGAAGGACGUACCACAUGUGGAUCACCUAUAUAAGGAACGUAGGAUAUUGCACAUGAGGAUCACCCAUGUGGAU |  |  | 41.4 | 34.1
13 | GGACAUUUACAGAAGGGCAAAUUUUAUAGUGAAUAUUUAGUUCUGAUUUGCAGGAUAUGUGGAACAUGAGGAUCACCCAUGUCC |  |  | 13.8 | 6.71
14 | GGAUAGGACAGAGGAUAUACGUGCUAGAGAUACUAGCAAAACUUCCUCACAUGAGGAUCACCCAUGUAGAAGGCUGUCCUAUCG | 16.7 | 564 |  | 
15 | ACUGUGUGAGGAUAUCUACGCCAUGUCUUUGACAUGGCGCAAGAGAAGGCACAUGAGGAUCACCCAUGUACUUC | 18.4 | 39.2 |  | 
16 | UGUUACUAGUAAGGAUAUACUUGCGAUUAGCUUGUAGAAGGUACAGUCUUUUGUAUAACAUGUUUACAUGAGGAUCACCCAUGU |  |  | 10.7 | 8.69
17 | GUCAGCUCCUGAGGAUAUACAACACUGCUUCGGCAGUGUAUUAAGAUCACAUGAGGAUCACCCAUGUAGAAGGCACGAGCUGAU | 12.1 | 156 |  | 
18 | UAUAUAUAGUAAGGAUAUGUAAUCAUUUUAUAAACAGAAGGUACUGACAUGAGGAUCACCCAUGUUUUAGUGUGGGCAUGUAGA | 86.4 | 141 |  | 
19 | UACAAUCUAUCUGAGGAUAUCAUGAAAAAAACAUGAGGAUCACCCAUGUGCAGGAAAACUGCAUAUGAGAAGGCAGAUAGAUUGG |  |  | 736 | 28.9
20 | AAAAGGCUAGGAUAUACAUGAGGAUCACCCAUGUGUACUGGACAUGCGGUAUGCGUAUGUAGAAGGAGUAUAAA | 14.4 | 21.6 |  | 
21 | CCGAAACCUCAGAAGGACCACAUGAGGAUCACCCAUGUCAAGCAAAACGGUAGGAUAUGAGGGAAAAGUCGAUAUACCCGACAG |  |  | 7.84 | 3.93
22 | AAGAAACAUGAGGAUCACCCAUGUGAGGAUAUGAAAAAGAAAAGAAAAGAAAGAAGGUUCAGAAGGCACAAAGG | 32.8 | 64.8 |  | 
23 | UUUUAACAUGAGGAUCACCCAUGUGAGGAUAUCGAAAUUUAUAUUAAUAUUAAUAAUACGAGAAGGCACAUUUU | 80.7 | 79.8 |  | 
24 | GCGUAUUUAAUAUAUAUAAAACUGUCAGAAGGUGAUAAGACGACAUGAGGAUCACCCAUGUAAUUCAAGGAUAUGAUAAUGCGC |  |  | 37.3 | 20.3

Row | Sequence | apparent Kd [1] [nM] | apparent Kd [2] [nM] | apparent Kd [3] [nM] | apparent Kd [4] [nM]
25 | CCUAAGGAGGCAGGAUAUAGUGUGGUGGCCGGGCUCCCACGGCGAGCGGCACUAGAAGGGUCACUACAUGAGGAUCACCCAUGU |  |  | 73.3 | 30
26 | CUCAUGUUAGGAUAUGCGCUCGACCUAGUGGUCGAGCUCUAGCAGAAGGAACAUGAGGAUCACCCAUGUUUGCA | 63.3 | 19.6 |  | 
27 | AAAAAGGUAGGAUAUACGAAAAAAAAGGGUAAAAUAAAUAAACAUGAGGAUCACCCAUGUAGAAGGACCAAAAA | 25.3 | 64.4 |  | 
28 | ACUUGCUUGCAGAAGGGUGACAUGAGGAUCACCCAUGUAGCGUGCCGGCGUAAAGUCAGCGCGCCACAGGAUAUGCAGGCCUCG |  |  | 65.8 | 44
29 | UAUAUAUAAUAUAUUAACAUGAGGAUCACCCAUGUCGCUAGACAGGAUAUAUUUAAUAUUAUAAAGUAGAAGGGUCAUAUAAUU |  |  | 50.5 | 64.8
30 | AACAGUGCUAAUAAAUAAGAUCUACAUGAGGAUCACCCAUGUAAGGAUAUCGUCAGGAAUACUGACGAGAAGGUACAUGCACUG | 15 | 25.9 |  | 
31 | ACCUAGACUAGGCCCACGGCAUCACAGGAUAUGCCGAUCACAUGAGGAUCACCCAUGUCAACUCCGCAGAAGGGUGAUAUCGUG |  |  | 179 | 14.1
32 | UUGGACGUCGUAGGAUAUGUAGGAUAUUCCUACAUGAGGAUCACCCAUGUGGACAUGGAAGAAGGACAGAAGGACGAUGUCCAU |  |  | 63.7 | 4.7
33 | GGGUUGUGAGGAUAUUAGUUGUACGUCAAUAGACGUAUAGGUGAGAAGGCACAUGAGGAUCACCCAUGUUCCUG | 23.8 | 56.9 |  | 
34 | UCGACCAGCGCCAGCCGAACAUGAGGAUCACCCAUGUACUCCAGAAGGCCGCCCAAGAACGGAGUGGAGGAUAUGGAGGUUCUC |  |  | 38 | 35.5
35 | GUAGCUAUCGCAGGAUAUCCUCAGCGGAAACGCACAUGAGGAUCACCCAUGUAAAUAAAUAAUUUGGAGAAGGGCGAUAGCUAC |  |  | 323 | 26.8
36 | GCCAUCGCAUGAGGAUAUGGCACCGUUUCGGUGCCAGAAGGCAUGUCGAAUGACAUGAGGAUCACCCAUGUAGUUAAGAUGGCA |  |  | 480 | 25.2
37 | AUCAGCUUGUCAGGAUAUGCGUGUCAACGAAAGUAGACAAUCUUAAUAACAUGAGGAUCACCCAUGUAGAAGGGACGAGCUGAU | 18.2 | 20.3 |  | 
38 | UGAUAACAUGUAGGAUAUCCAGCAUUGACCAUCGGAGAAGGACAUGAGGAUCACCCAUGUACCGAUACAAUGGGAUAAUGGAAU | 15.5 | 17.2 |  | 
39 | UGUAUGGACAGAGGAUAUACCGAUAGGAUCUACUAUCGAACAAUUCUCACAUGAGGAUCACCCAUGUAGAAGGCUGUCCAUACU | 16 | 29.5 |  | 
40 | AAAUAACCUAGCAAAAUUUCCUCACAUGAGGAUCACCCAUGUAGAAGGUUAACCUAAUAUAGGAUAAAGGAUAUACGUGCUAGG | 7.58 | 19.9 |  | 
41 | GCUAGUGCUGUGAGGAUAUGUGAUCGGAAAUGAUCGUAGAAGGCACAUGAGGAUCACCCAUGUAAGGUGCUAGU | 287 | 37.6 |  | 
42 | CGGCCGCUACGCCGGCUCGACGCACAGGAUAUGCUGUUACAUGAGGAUCACCCAUGUGGCCAUGAGCAGAAGGGUGAUUCGCGA |  |  | 48.9 | 30.9
43 | UGUUAAUAUCGAGGAUAUGUCUAGACACAUGAGGAUCACCCAUGUAUGUGUAUAGAAGGCGAUAUUAACAGCAUGUUACAUGCA |  |  | 36.9 | 16.9
44 | UUAUGUGUUGUAGGAUAUCAUUAGAUUUGUAAUUUAAUUGUAAUUUAUAUAUGAGAAGGACAUUUACAUGAGGAUCACCCAUGU | 22.3 | 13.4 |  | 
45 | GACUUGUCAGGAUAUCUUACAUUUGCAUCGUAGUUACCAUUGGAGAAGGGACAUGAGGAUCACCCAUGUUUGGC | 25.6 | 23.9 |  | 
46 | UUGGUUGUCGUAGGAUAUGGAGGAUAUUCCUACAUGAGGAUCACCCAUGUUCGCAUGGAAGAAGGCCAGAAGGACGAUGACCAU |  |  | 10.4 | 4.38
47 | GGAUAGGACAGAGGAUAUACGUGCUAGAGAUAAUAGCAAAAUUUCCUCACAUGAGGAUCACCCAUGUAGAAGGCUGUCCUAUCG | 19.5 | 250 |  | 
48 | GUAGCAUGCAGGCAGGAUAUUCAUAUUAAAACAUGAGGAUCACCCAUGUAGGCCAAAAGGCCUUGGGAGAAGGGCCACAUGCUAC |  |  | 636 | 45.7
